MC4R antag cAMP: blocks human MC4R cAMP signaling | MC4R-expressing cells, MTII-stimulated cAMP, LANCE TR-FRET | inhibition, % at 6.5 µM | 360,000 compounds, 0.48% hits | P32245 | AID 540295;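 active means inhibition above its plate's cutoff, the mean of tested wells on that plate plus 3 SD, cut at about 29% in these data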;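 further: 0% = Melanotan II alone and 100% = Melanotan II plus saturating MCL0020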
Target sequence (P32245 whole entry, looked up): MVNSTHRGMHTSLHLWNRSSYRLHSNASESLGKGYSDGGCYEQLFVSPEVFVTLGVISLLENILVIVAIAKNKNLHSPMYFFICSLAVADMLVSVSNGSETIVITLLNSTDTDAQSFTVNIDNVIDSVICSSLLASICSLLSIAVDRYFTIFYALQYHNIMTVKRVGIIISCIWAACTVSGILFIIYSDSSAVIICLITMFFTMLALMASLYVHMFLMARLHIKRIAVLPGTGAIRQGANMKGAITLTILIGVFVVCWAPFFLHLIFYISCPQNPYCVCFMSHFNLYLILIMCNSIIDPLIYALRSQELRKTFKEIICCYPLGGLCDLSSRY
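Test system: U2OS cells stably expressing human melanocortin 4 receptor (MC4R); also added: Melanotan II challenge; compound: 6.5 µM single dose; timing: 30-min compound preincubation, 1-h Melanotan II challenge, 1-h detection, room temperature; signal: Eu-cAMP/anti-cAMP TR-FRET, emission 671 nm; repeats: one well per compound, no replicates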
m5-HT2A agonist: mouse HTR2A agonism via beta-arrestin recruitment | P35363 | CHO-K1 mHTR2A beta-arrestin complementation, luminescence; percent of 30 µM serotonin response | activation, % at 7.6 µM | 360,000 compounds, 0.66% hits | AID 624169;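 active means activation above a run cutoff, the mean activation of all tested compounds plus 3 SD, cut at about 14% in these data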;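 further: 0% = plate median of compound wells and 100% = 30 µM serotonin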
EBI2 antag: blocks human EBI2 receptor beta-arrestin signaling. P32249. EBI2 beta-arrestin recruitment, luminescence, 7a,25-OHC stimulated. inhibition, % at 5 µM. 360,000 compounds, 0.81% hits. AID 651636; in the data active means inhibition above about 38%;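 further: enzyme fragment complementation signal reports receptor beta-arrestin coupling in cells; 0% = agonist plus DMSO wells and 100% = wells without agonist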
MC4R barr agon: activates human MC4R beta-arrestin recruitment; U2OS MC4R beta-arrestin complementation, luminescence; percent of melanotan II response, DMSO zero; activation, % at 8.9 µM; 360,000 compounds, 0.98% hits;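 active means activation above a per-plate cutoff, the mean activation of sample wells on that plate plus 3 SD, cut at about 8% in these data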
MOR ag counter: counter-screen for mouse HTR2A agonists: human mu opioid receptor agonists; shares compounds with m5-HT2A agonist; U2OS OPRM1 beta-arrestin PathHunter, luminescence; DMSO 0%, DAMGO 9.3 µM 100%; activation, % at 9.3 µM; 2,300 compounds, 5.3% hits; AID 624380;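 active means mean activation above the mean of DMSO-only wells plus 3 SD, cut at about 0.5% in these data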
m5-HT2A ag conf: mouse HTR2A agonism confirmed; shares compounds with m5-HT2A agonist; CHO-K1 PathHunter beta-arrestin recruitment, luminescence; DMSO 0%, 30 µM serotonin 100%; activation, % at 7.6 µM; 2,300 compounds, 19% hits; AID 624381;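 active means mean activation across triplicates above the hit threshold derived in the original primary screen, cut at about 15% in these data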
* hit, by the source's call; / = no result shown. Compounds with a hit are over-represented: about 2.8% of the library has one in this group of screens.

SMILES	MC4R antag cAMP	m5-HT2A agonist	EBI2 antag	MC4R barr agon	MOR ag counter	m5-HT2A ag conf
Cc1cc(OC(=O)c2cccc(F)c2)c([N+](=O)[O-])c(=O)[nH]1	7.9	14.5*	-1.9	0.2	-0.4	-2.9
CCN1C(=O)[C@@H]2[C@@H]3CN(S(=O)(=O)c4ccc(C)cc4)[C@@H](c4ccccc4F)[C@@H]3C(=O)C[C@@H]2C1=O	/	15.1*	-6.1	/	-0.1	1.5
COc1ccc(CN2CCN(c3ncccn3)CC2)c(C)c1C	-5.4	33.5*	5.4	3.6	-0.4	130.5*
CC(C)Oc1ccc(S(=O)(=O)N2CCOCC2)cc1NC(=O)CC1OC(=O)c2ccccc21 (configuration not stated)	0.8	16.5*	2.2	-1.2	-0.2	-0.4
Cc1cc(Cl)ccc1OCC(=O)OCC(=O)NC1CCCC1	6.9	15.6*	6.7	-3.3	0.5*	2.4
C[C@H]1CN([C@@H](C)CO)C(=O)c2cc(/C=C/c3ccccc3)cnc2O[C@H]1CN(C)C(=O)c1cccc(F)c1	0.7	17.1*	2.5	0.3	-0.6	-8.3
O=C(Nc1ccccn1)[C@@H]1CCC(=O)N1C(=O)OCc1ccccc1	-2.4	17.8*	-0.3	0.5	-0.4	-2.9
COc1ccc(OC)c(S(=O)(=O)N(C)CC(=O)Nc2ccccc2OC)c1	7.0	15.9*	5.7	-0.7	-0.6	-4.7
CN/C=C1\C(=O)C(C)(C)Oc2ccc3ccc(=O)oc3c21	9.4	-3.8	-1.6	-1.6	/	/
CCN(Cc1ccccc1)C(=O)C(=O)c1cn(CC(=O)N2CCCC2)c2ccccc12	-4.1	15.6*	12.7	-0.4	-0.7	-3.5
O=c1sc(N2CCN(c3ccccc3F)CC2)nc2ccsc12	4.0	-1.4	-22.7	5.8	/	/
O=C(CC1C[C@H](C(=O)N2CCCCC2)[C@@]2(CCc3ccccc3)c3[nH]c4ccccc4c3CCN2C1=O)NCCc1ccccn1 (some centres not stated)	5.4	0.5	5.8	-0.4	/	/
Cc1ccc(C(=O)NNC(=O)Cn2ccc(C(F)(F)F)n2)o1	3.0	16.1*	-9.0	2.8	-0.5	-1.3
CC(=O)N1CCN(C(=O)OC2CC3CC2[C@H]2CCCCN2C3=O)CC1 (some centres not stated)	/	-0.7	-7.6	/	/	/
CN(C)CCNC(=O)c1cccc(-c2cnc3c(NC=O)cc(-c4cccs4)cn23)c1	-3.9	-1.7	-12.3	1.1	/	/
COc1cccc(OC)c1C(=O)Nc1ccc(C(=O)c2ccncc2)cc1	12.6	18.6*	10.8	-4.0	-0.4	-2.6
N#CC1c2ccccc2C=CN1C(=O)c1ccccc1 (configuration not stated)	-4.9	1.6	-1.9	-1.4	/	/
CNC(=S)N/N=C/c1c2ccccc2c(Cl)c2ccccc12	14.9	-2.5	1.7	4.1	/	/
O=C(O)c1ccc(NC(=O)c2cccc(S(=O)(=O)Nc3ccc(C(=O)O)cc3)c2)cc1	7.3	16.1*	-8.4	-0.8	-0.6	-1.5
CCCN(CCC)CC(=O)NCC1(c2ccccc2)CCOCC1	-2.0	17.5*	9.5	2.9	0.5*	4.9
CCCCOC(=O)c1ccc(OC(=O)c2cccnc2)cc1	0.0	-2.9	0.4	-3.4	/	/
CC(=O)CC1c2cc(F)ccc2C=C(c2ccsc2)N1c1ccc(-c2ccc(C(N)=O)cc2)cc1 (configuration not stated)	/	4.5	26.5	/	/	/
CCOc1ccc(S(=O)(=O)NCCC(=O)NCc2ccc(OC)c(OC)c2)cc1	-3.5	14.4*	-5.4	-0.7	1.5*	7.7
COC(=O)c1ccc2c(=O)[nH]c(COC(=O)c3[nH]c(C)c(C(C)=O)c3C)nc2c1	24.1	-2.0	-3.1	-1.4	/	/
COc1ccc(S(=O)(=O)N2CCCCCC2)cc1C(=O)N1CCN(c2ccc(F)cc2)CC1	10.9	-12.9	-3.1	-0.3	/	/
COc1ccc(C(=O)NNC2=CC(=O)CC(C)(C)C2)cc1	14.4	18.8*	-0.4	-0.1	-0.6	0.8
CC1(C(=O)Nc2cccc3cccnc23)CCN1C(=O)Cc1ccc(Cl)cc1Cl (configuration not stated)	19.4	-2.3	20.7	1.0	/	/
Cc1ccccc1NS(=O)(=O)c1ccc(C(=O)N2CCCC2)cc1	7.0	7.3	-0.7	-0.2	/	/
CCOC(=O)N1CCN(C(=O)c2cc3sccc3n2C)CC1	4.5	7.1	7.0	0.6	/	/

Assay outcomes (PubChem BioAssay)
